Laboratory results taken from BindingDB's records for doi:10.1128/aac.00067-07 (Rutgers University, 2007).
≈ marks a conversion by molar mass, not a printed value.

Assays:
1,3-beta-glucan synthase [1] = biological target: 1,3-beta-glucan synthase (Pichia kudriavzevii, UniProt Q4U2W2); assay: Inhibition of FKS1 from Candida krusei 98 isolate
Outline: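 Glucan synthase enzyme complex isolated from the pretreatment clinical strain Ck-98 and titrated with the echinocandin. Inhibition curves were fitted with a sigmoidal variable-slope dose-response model to give IC50 in ng/ml.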

1,3-beta-glucan synthase [2] = biological target: 1,3-beta-glucan synthase (Pichia kudriavzevii, UniProt Q4U2W2, F655C); assay: Inhibition of FKS1 T2080K mutant from Candida krusei 100 isolate
1,3-beta-glucan synthase (Pichia kudriavzevii, UniProt Q4U2W2, F655C), sequence (Q4U2W2 entry or part of it F655C): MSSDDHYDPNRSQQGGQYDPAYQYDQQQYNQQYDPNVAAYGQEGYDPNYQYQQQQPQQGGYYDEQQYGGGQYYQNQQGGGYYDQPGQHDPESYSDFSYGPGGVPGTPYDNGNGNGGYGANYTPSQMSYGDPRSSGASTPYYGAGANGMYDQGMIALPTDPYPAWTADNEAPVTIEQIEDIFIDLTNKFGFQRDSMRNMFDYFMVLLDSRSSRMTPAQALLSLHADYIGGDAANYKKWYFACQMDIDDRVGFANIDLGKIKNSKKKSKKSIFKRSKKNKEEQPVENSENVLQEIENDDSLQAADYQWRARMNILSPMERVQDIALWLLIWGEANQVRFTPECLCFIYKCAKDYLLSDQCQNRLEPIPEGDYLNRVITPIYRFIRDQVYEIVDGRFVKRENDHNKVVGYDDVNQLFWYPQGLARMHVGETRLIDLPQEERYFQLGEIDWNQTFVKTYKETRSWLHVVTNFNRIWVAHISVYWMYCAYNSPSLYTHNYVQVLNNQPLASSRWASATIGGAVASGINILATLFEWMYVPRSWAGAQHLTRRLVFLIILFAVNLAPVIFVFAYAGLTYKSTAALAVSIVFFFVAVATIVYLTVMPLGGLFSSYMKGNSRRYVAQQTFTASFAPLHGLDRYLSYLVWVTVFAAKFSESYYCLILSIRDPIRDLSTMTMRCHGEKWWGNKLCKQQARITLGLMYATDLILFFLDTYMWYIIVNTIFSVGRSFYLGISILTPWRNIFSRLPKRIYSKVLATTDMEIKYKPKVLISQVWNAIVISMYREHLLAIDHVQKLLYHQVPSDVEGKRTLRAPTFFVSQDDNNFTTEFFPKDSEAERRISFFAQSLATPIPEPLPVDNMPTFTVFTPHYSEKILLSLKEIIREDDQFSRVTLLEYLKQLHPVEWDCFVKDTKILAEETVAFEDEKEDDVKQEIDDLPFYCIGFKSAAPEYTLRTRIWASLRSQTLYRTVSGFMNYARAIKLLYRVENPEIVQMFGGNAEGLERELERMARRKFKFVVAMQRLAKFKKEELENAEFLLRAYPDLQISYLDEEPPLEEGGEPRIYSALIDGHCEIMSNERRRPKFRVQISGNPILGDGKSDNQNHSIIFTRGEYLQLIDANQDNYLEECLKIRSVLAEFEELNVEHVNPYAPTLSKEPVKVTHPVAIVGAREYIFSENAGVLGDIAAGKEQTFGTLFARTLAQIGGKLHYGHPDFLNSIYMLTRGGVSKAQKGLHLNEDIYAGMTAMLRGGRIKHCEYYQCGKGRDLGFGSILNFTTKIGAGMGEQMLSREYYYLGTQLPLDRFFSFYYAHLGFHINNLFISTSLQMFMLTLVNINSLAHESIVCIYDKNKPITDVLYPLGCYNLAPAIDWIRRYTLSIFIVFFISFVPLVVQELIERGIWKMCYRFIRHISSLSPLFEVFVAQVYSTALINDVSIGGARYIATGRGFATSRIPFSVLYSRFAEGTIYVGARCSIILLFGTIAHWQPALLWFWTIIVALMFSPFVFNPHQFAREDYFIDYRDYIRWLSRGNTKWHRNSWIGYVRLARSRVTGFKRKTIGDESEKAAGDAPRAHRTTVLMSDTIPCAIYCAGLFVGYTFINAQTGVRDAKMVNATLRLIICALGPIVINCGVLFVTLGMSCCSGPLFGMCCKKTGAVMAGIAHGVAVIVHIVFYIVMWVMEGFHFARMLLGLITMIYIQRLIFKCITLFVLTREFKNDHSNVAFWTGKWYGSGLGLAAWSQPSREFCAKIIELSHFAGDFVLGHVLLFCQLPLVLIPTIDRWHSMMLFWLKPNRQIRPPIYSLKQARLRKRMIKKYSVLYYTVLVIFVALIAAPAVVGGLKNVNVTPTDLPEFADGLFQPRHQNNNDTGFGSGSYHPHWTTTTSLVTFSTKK
Outline: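 Glucan synthase enzyme complex isolated from posttreatment strain Ck-100. Caspofungin titrated against the enzyme. Inhibition curve fitted with a two-site competition algorithm to give IC50 in ng/ml.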

1,3-beta-glucan synthase (Pichia kudriavzevii, UniProt Q4U2W2), sequence (Q4U2W2 whole entry): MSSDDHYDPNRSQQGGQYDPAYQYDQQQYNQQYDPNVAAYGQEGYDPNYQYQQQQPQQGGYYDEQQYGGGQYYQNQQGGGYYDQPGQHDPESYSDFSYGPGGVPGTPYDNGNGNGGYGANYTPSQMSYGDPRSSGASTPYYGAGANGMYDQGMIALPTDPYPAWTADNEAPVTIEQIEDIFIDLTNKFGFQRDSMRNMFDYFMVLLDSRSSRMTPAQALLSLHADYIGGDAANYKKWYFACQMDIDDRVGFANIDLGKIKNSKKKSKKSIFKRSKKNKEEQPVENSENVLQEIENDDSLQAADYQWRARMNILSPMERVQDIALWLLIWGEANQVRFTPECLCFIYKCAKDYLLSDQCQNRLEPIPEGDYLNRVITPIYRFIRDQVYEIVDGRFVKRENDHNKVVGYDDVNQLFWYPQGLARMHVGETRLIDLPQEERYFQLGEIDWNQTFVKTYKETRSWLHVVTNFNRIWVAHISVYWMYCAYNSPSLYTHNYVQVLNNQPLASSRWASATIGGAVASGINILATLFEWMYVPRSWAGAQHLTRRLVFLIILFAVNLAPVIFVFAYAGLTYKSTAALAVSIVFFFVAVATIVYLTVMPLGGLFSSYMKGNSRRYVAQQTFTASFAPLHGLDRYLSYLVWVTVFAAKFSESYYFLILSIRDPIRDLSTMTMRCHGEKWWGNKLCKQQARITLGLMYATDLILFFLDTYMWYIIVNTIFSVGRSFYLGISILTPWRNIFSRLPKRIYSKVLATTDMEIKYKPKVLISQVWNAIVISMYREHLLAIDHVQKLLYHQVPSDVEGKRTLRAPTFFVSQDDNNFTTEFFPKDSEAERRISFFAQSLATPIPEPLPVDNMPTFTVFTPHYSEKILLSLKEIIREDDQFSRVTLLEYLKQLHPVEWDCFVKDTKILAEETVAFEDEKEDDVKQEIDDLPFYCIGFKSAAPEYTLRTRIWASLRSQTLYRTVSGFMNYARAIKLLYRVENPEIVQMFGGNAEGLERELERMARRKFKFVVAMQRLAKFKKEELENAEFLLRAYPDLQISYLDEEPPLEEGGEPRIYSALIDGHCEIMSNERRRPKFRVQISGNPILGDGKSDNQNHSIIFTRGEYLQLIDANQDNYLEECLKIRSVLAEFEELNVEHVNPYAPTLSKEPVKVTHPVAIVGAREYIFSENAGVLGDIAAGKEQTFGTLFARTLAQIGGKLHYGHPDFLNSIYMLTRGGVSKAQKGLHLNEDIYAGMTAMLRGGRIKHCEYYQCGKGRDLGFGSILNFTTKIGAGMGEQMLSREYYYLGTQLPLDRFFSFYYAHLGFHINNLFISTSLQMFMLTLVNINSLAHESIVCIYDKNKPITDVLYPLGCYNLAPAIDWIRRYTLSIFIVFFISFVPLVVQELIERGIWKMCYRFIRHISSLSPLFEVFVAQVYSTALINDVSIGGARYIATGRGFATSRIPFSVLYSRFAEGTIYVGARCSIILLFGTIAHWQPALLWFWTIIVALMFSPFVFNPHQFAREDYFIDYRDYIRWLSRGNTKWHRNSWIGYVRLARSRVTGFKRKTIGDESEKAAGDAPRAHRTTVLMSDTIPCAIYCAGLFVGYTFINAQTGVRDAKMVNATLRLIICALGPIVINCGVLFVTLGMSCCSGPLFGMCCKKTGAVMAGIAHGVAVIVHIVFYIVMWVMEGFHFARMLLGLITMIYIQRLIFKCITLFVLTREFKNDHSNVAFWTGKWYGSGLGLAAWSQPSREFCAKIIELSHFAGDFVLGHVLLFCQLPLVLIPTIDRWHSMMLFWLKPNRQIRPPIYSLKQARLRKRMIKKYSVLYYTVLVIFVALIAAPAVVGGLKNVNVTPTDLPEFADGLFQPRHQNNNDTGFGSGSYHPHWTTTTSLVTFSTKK

`CCC(C)CC(C)CCCCCCCCC(=O)N[C@H]1C[C@@H](O)[C@@H](NCCN)NC(=O)[C@@H]2[C@@H](O)CCN2C(=O)[C@H]([C@H](O)CCN)NC(=O)[C@H]([C@H](O)[C@@H](O)c2ccc(O)cc2)NC(=O)[C@@H]2C[C@@H](O)CN2C(=O)[C@H]([C@@H](C)O)NC1=O` (some centres not stated) [CHEBI:474180] was tested. Which IC50 (1,3-beta-glucan synthase [1]) did it give?
The IC50 was 0.0068 µg/mL (≈ 0.00622 µM).

And the IC50 (1,3-beta-glucan synthase [2])?
Its IC50 is 3.94 µg/mL (≈ 3.61 µM).
